These results are taken from PMC8428381 (Journal of Virology, 2021).

The target of one assay is T1, matriptase (Homo sapiens, UniProt Q9Y5Y6).
T1 sequence (Q9Y5Y6 615-854 limits assumed): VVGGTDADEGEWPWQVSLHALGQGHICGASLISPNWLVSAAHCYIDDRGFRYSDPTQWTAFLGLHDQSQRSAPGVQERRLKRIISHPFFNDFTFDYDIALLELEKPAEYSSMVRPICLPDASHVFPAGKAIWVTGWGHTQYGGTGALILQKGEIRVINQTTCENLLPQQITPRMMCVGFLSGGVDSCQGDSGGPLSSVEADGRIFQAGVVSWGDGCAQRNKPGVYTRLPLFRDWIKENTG
Nature of the assay: Chromogenic enzyme inhibition assay, matriptase. It is filed as biochemical. In a few lines: (§1)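 Serine protease domains (uPA, matriptase) expressed in Pichia pastoris X-33. 2 nM enzyme preincubated 15 min at 37°C with varied test compound in 0.01 M HEPES, 0.15 M NaCl, pH 7.4, 0.1% BSA. Substrate at about Km: S-2444 for uPA, S-2288 for matriptase. Initial rates read at 405 nm; IC50 from a sigmoidal nonlinear fit.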

In another assay the target is factor XIa (FXIa) (Homo sapiens, UniProt P03951). Nature of the assay: Chromogenic enzyme inhibition assay, factor XIa. It is filed as biochemical. The method in brief:
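Recombinant FXIa serine protease domain expressed in Pichia pastoris X-33. 2 nM enzyme preincubated 15 min at 37°C with a range of test compound concentrations in 0.01 M HEPES, 0.15 M NaCl, pH 7.4, 0.1% BSA. Chromogenic substrate was then added at about its Km. Initial velocities were read at 405 nm, and IC50 came from a sigmoidal nonlinear fit.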

A further assay concerns the target uPA (Homo sapiens, UniProt P00749, C299A/N322Q). Nature of the assay: Chromogenic enzyme inhibition assay, uPA serine protease domain. It is filed as biochemical. In a few lines: as §1
The target in another assay is plasma kallikrein (PK) (Homo sapiens, UniProt P03952). Nature of the assay: Chromogenic enzyme inhibition assay, plasma kallikrein. It is filed as biochemical.
The next assay concerns the target murine uPA (muPA) (Mus musculus, UniProt P06869). Nature of the assay: Chromogenic enzyme inhibition assay, murine uPA serine protease domain. It is filed as biochemical. In a few lines: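 Mouse uPA serine protease domain, expressed as E. coli BL21(DE3) inclusion bodies, then refolded and purified. 2 nM enzyme preincubated 15 min at 37°C with varied test compound in 0.01 M HEPES, 0.15 M NaCl, pH 7.4, 0.1% BSA. S-2444 then added at about Km. Initial velocities read at 405 nm; IC50 from a sigmoidal nonlinear regression.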

The next assay has as its system SARS-CoV-2. Conditions: by acting against TMPRSS2; cited from earlier work.

Each structure is given as a SMILES string. Where a name gives a salt, the structure may show the parent alone.

Chain of murine uPA (muPA) (P06869 180-426 limits assumed): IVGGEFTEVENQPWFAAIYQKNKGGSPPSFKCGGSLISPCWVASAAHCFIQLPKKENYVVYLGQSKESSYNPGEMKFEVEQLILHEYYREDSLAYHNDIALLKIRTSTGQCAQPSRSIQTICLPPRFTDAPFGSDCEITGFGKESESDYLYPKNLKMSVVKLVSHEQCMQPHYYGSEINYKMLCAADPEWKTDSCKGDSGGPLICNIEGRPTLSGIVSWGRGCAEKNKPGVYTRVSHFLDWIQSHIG
Chain of plasma kallikrein (PK) (P03952 391-626 limits assumed): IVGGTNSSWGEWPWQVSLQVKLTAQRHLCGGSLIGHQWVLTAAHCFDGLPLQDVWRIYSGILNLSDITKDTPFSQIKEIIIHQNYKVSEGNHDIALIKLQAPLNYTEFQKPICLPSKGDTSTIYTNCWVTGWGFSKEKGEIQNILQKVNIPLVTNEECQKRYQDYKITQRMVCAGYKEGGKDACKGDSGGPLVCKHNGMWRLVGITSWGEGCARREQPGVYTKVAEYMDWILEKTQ
Chain of factor XIa (FXIa) (P03951 388-623 limits assumed): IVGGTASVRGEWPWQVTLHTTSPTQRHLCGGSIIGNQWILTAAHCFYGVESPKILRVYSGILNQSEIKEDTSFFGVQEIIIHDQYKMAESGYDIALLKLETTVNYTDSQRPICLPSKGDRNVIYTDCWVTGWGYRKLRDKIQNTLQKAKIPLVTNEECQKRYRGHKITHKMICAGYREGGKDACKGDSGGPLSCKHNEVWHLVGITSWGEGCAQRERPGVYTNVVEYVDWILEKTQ

In general, IC50 refers to the point on the concentration scale where inhibition reaches its midpoint. Low values mean greater potency, high ones weaker potency. Turning to `CN(C)C(=O)COC(=O)Cc1ccc(OC(=O)c2ccc(NC(=N)N)cc2)cc1` [camostat, camostat mesylate], the IC50 was found to be 21.1 ± 3.5 nM on matriptase; 44.1 ± 1.1 nM against factor XIa (FXIa); 86.4 ± 9.4 nM on uPA; 10.4 ± 2.7 nM against plasma kallikrein (PK); 100 ± 41.9 nM against murine uPA (muPA). Besides, the “SARS-CoV-2 infection of human lung cells” value in the assay on SARS-CoV-2 is listed as “inhibits SARS-CoV-2 infection of human lung cells”.
